Tested on: MS2 coat protein
Assay: apparent Kd, MS2 coat protein; higher = weaker binding; RNA-MaP array; FMN 200 µM where present
How it was run: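 Designs were transcribed by stalled E. coli RNA polymerase on Illumina sequencing-chip clusters. They were titrated with SNAP-549-labelled MS2 coat protein from 0.7 or 1.5 nM, doubling to 3 µM, in 100 mM Tris-HCl pH 7.5, 80 mM KCl, 4 mM MgCl2, BSA, DTT, yeast tRNA and Tween-20, without and then with constant ligand. The apparent Kd is the median of filtered per-cluster fits after normalisation of green signal to red-channel RNA signal and control-cluster median Fmax.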

[1] = designed as: OFF switch for flavin mononucleotide, no ligand
[2] = ligand present: flavin mononucleotide, designed as: OFF switch for flavin mononucleotide
[3] = designed as: ON switch for flavin mononucleotide, no ligand
[4] = ligand present: flavin mononucleotide, designed as: ON switch for flavin mononucleotide

Row | Sequence | apparent Kd [1] [nM] | apparent Kd [2] [nM] | apparent Kd [3] [nM] | apparent Kd [4] [nM]
1 | AUUGGUGGUGUAGGAUAUAACAGCAGCUGUGGUACCGUGUGUUAAGGACAUGAGGAUCACCCAUGUUAGAAGGACACUGUCCAG | 436 | 75.8 |  | 
2 | CUUGGGUGGCUGGAGGAUAUUCGAGUGGUAACAUGAGGAUCACCCAUGUGUCGCGCGGUACACGAGGAGAAGGCUGGCGGCCGGC |  |  | 146 | 54.6
3 | GCGUGACAUGAGGAUCACCCAUGUGAGGAUAUCUGGAUAAUUUUUAUUUUAGAUAUCCAGAGAAGGCACAUGCU | 63.8 | 156 |  | 
4 | CGCUCAAUUCUUUAGGUUAGAAUCAGAAGGCGUAACAUGAGGAUCACCCAUGUAUAGACGUGUAACGAGGAUAUGAAUUGAGCG | 5.64 | 5.46 |  | 
5 | ACCUAUGAGGAGGAUAUACGGUGCGAAAGGACGGUAGAAGGCUUCACAUGAGGAUCACCCAUGUCGAUAAGCGA | 21.2 | 22.5 |  | 
6 | AGCCUGAGUCGAGGAUAUUAUGGAUCCUUUAAUACAUGAGGAUCACCCAUGUAAUUAAUUAUACAUGAGAAGGUGACUCAGGCA |  |  | 265 | 25.1
7 | CCAUCGAGUGUGAGGAUAUGCUGGUCCUUGGAUCAGCAGAAGGCACAUGAGGAUCACCCAUGUGAAUACGGUGG | 29.9 | 199 |  | 
8 | GGACCGCGCAGAGUUGACGGUCGGCAGGAUAUGACAUGAGGAUCACCCAUGUGAACUCCAUUGGGUCAGAAGGGCCACGACGAA | 21.1 | 77.3 |  | 
9 | UAAAGACAUGAGGAUCACCCAUGUGAGGAUAUCGGAGAUAACGGAACAUCAAGUUCGGCGAGAAGGCACAGGAA | 53.9 | 58.1 |  | 
10 | GGUUGACAAAGUCAACCUAUUCGAACAUGAGGAUCACCCAUGUAGGAUAUGCUACUCAAAGAGUAGCAGAAGGACAUGUGCCUU | 32.7 | 172 |  | 
11 | AAGACUAGAGGAUAUACAUGAGGAUCACCCAUGUAACUGUCAGAAAACUGACGGAGAUGUAGAAGGCUAGUCAA | 17.7 | 34.7 |  | 
12 | AUAUGAUAGAUAGGAUAUACAUUGGAUUUAUAAGUAGAAGGAUCAAGUGGGAAUUAUACAUGAGGAUCACCCAUGUUUUUGGAU |  |  | 63.9 | 43.9
13 | UCAUUGGUUGUGAGGAUAUCGGUGUGAUGGAUUGUCGAGAAGGCACAUGAGGAUCACCCAUGUUUGUUUGGGCU | 577 | 449 |  | 
14 | AAAAGACAUGAGGAUCACCCAUGUCAGGAUAUCUUCCGUAGGCCGAAUGGCUUCCGGUGGAGAAGGGACAUCGG | 50.7 | 104 |  | 
15 | ACAGAGGCUGACAUGAGGAUCACCCAUGUUAGAUUGUUAUGUCAGGAUAUUGUCUAGCAACUAGACAAGAAGGGACCCUCUGUG |  |  | 39.2 | 9.69
16 | UAAUAAAACGAUCGGCGGUCCAUACAUGAGGAUCACCCAUGUAGAAGGCACUCUACAAAGUAGAGUGAGGAUAUACAAGAUCGA | 15 | 258 |  | 
17 | GGAUAGGACAGAGGAUAUGCGUGCUAGAGAUACUAGCAAAAUUUCCUCACAUGAGGAUCACCCAUGUAGAAGGCUGUCCUAUCG | 7.75 | 66.2 |  | 
18 | UUGAAUUGAAACAUGAGGAUCACCCAUGUGUCAUAGUUGACAUAGGAUAUGCUUAUACUUUUAAAGCAGAAGGAUGACGAUACU |  |  | 19.8 | 7.46
19 | GGCUAGGACAGAGGAUAUACGUGCUAGAGAUACUAGCAAAAUUUCCUCACAUGAGGAUCACCCAUGUAGAAGGCUGUCCUAUCG | 18.4 | 458 |  | 
20 | GGGUACAUCGGAGGAUAUCAUGUAAAUACAUGAGGAUCACCCAUGUCGAUGGAGACAUCGGAGAUUGAGAAGGCCGAUGUACAG |  |  | 146 | 8.38
21 | CCAUGGAGUGUGAGGAUAUGCUGGUCCUUGGAUCAGCAGAAGGCACAUGAGGAUCACCCAUGUGAAUACCGUGG | 36.2 | 196 |  | 
22 | CCGAAUGUCACAGGAUAUGGUCCGGGCUCGCGACCAGAAGGGUGAUCUCACAUGAGGAUCACCCAUGUGUAGGCGUUAGGCUAU |  |  | 34.1 | 260
23 | GCGUGGUUCUAGAAGGUGCUAGCGAUAAGCUAGCAAGGAUAUAGACAUGAGGAUCACCCAUGUCUUAGUGAAAUGGACACACGC |  | 5.09 |  | 
24 | UUAAAUCAUGUAGGAUAUGCAUGGCGAAGCUACGCAGAAGGACAUGAGGAUCACCCAUGUGCUAGCGUCUGAGUACAGAUGCAA | 39.3 | 259 |  | 
25 | UAUAUAUAGUAAGGAUAUGUAUUAAUUUUAUAAACAGAAGGUACUGACAUGAGGAUCACCCAUGUUUUAGUGUGGGCAUGUAGA | 102 | 169 |  | 
26 | CAUGUCCUCACAGGAUAUGCAAUGUAUUUCAUUGCAGAAGGGUGAACACAUGAGGAUCACCCAUGUGGACAUGAUAUAUUUAAU |  |  | 521 | 69.5
27 | UCCCGGGUGCAGAAGGGAUAGGCCUAUUUUCGUGGUAUCCAAACCUUACAUGAGGAUCACCCAUGUCAGGAUAUGCCCACGGGA | 4.47 | 4.96 |  | 
28 | CUGGAAGUCGUAGGAUAUGGUGAUGUACAUGAGGAUCACCCAUGUCCGUCUUCUCUCACAAGAUGCCAGAAGGACGACUUCCGG |  |  | 625 | 101

Row | Sequence | apparent Kd [1] [nM] | apparent Kd [2] [nM] | apparent Kd [3] [nM] | apparent Kd [4] [nM]
29 | CCGGAAACGGGUAGCUGACAUGAGGAUCACCCAUGUGAAUCUGAGGAUAUGGAUCCUAAUUGGAUCCAGAAGGCAGUCAGCUAC |  |  | 615 | 61.4
30 | AGUCGGCAUGAGAAGGGUUACAUGAGGAUCACCCAUGUGAUCAAAUCGUUAACAGGAUAUCAGGCGUCGGGCUUUACCCGGAGG | 19.5 | 125 |  | 
31 | GCUGCAUAGGCAGGAUAUGCAAUAAUUCGAAUAGAAUAUAACGAAUUAACAUGAGGAUCACCCAUGUAGAAGGGCCUGUGCAGU | 5.76 | 5.58 |  | 
32 | AACAUGUCAGGAUAUGCAACAGGAGACUGACACGCGAGUGAGCAGAAGGGACAUGAGGAUCACCCAUGUUCAAA | 19.1 | 17.4 |  | 
33 | GGUGCAGUGUAGAAGGCAGAUCUGAUUCAGAUCUGAGGAUAUACAUGAGGAUCACCCAUGUUAUGCACCAGCACGAGAGUGCAA | 6.28 | 8.76 |  | 
34 | AGUAAGAUGCAGAAGGUGUCAGCGAGAGCUACGACAUGAGGAUCACCCAUGUACUAGGUAGAGUACAAGGAUAUGCAUCUUACA |  |  | 324 | 24.6
35 | ACAUGCAAGUAGAAGGACGGAUAUUUUGAUAACGUAGGAUAUACAGAAUCAUAUCCACAUGAUAACAUGAGGAUCACCCAUGUA | 11.8 | 12.4 |  | 
36 | AUUGUAUAGGAAGGAUAUAGAAUAUUAUUUUAACAUGAGGAUCACCCAUGUAACCUUAUGUGUAGCUAGAAGGUCCGUUUAUUA | 110 | 162 |  | 
37 | GUGGUGAAUUAAGGAUAUCGAGUCUAGAUGUUAAACAUGAGGAUCACCCAUGUGGGUUGCGGUGUCGAGAAGGUAAUUUACGGG |  |  | 64.3 | 33.9
38 | UAAUAAUAAUAAUAGCAGUUUACAUGAGGAUCACCCAUGUAUAAGGAUAUCGUCAGGAAUACUGACGAGAAGGUAUACAUCUGC | 20.3 | 33.6 |  | 
39 | ACAUUUAAUACAGGAUAUGUUAGUAUACAGUAGAUUGGUUAUUACAUAAUAACAGAAGGGUAGAACAUGAGGAUCACCCAUGUA |  |  | 217 | 106
40 | CUACGAACGAUAGGAUAUACUGAGGUUGAGUGGGUAGAAGGAUCGAUAGUGGAGAAGACAUGAGGAUCACCCAUGUUGUGGAUU |  |  | 176 | 45.5
41 | GGAAAGCGAGGAUAUACAUGAGGAUCACCCAUGUAAAAGAAAAGAAAAGAAAGAAAAUGUAGAAGGCGCAAAAA | 47.8 | 48.4 |  | 
42 | UUAAAUCGAAACAUGAGGAUCACCCAUGUGUUGUGGUUAAUAUAGGAUAUGUGUAUACUUUUAUGACAGAAGGAUGAUAAUACU |  |  | 15.5 | 12.6
43 | GAUUUGUGAGGAUAUACAUGAGGAUCACCCAUGUGUGUCCAUACGCGUGAGUCUUCGUGUAGAAGGCGCGGGUC | 15.5 | 15.9 |  | 
44 | GGAUUACGAGGAUAUCGAUUUUAGUACAUGAGGAUCACCCAUGUUGUCCAGGUCUCGUUUCGAGAAGGCGUGAUUC | 65.1 | 48.7 |  | 
45 | AGGAUUGUGCUAGGAUAUCCAGGUUUGCAACAAGGAGAAGGAGCACAUGAGGAUCACCCAUGUUCUCAAAGGCCAUGGCAAUAA | 23.4 | 84.2 |  | 
46 | AAAAAAAAGCCCAAGGAUAUCCGGAUGAAGACAUGAGGAUCACCCAUGUGAAAAAAAAAAUAUGAGGAGAAGGUGGGAAAAAAAAA |  |  | 83.6 | 61.6
47 | AGUAGAUCAGGAUAUACGUAAAUGGUAAUUAUGUAACUUCUACAUGAGGAUCACCCAUGUAGAAGGGAUCUACA | 13.6 | 13.4 |  | 
48 | GGUCCACGAGGAUAUCGAUUUUAGUACAUGAGGAUCACCCAUGUUGUCCAGGUUUCGAUUCGAGAAGGCGUGGGCC | 22.2 | 24.6 |  | 
49 | UUAGCGUAAGUAAGGAUAUGCUGGUCGAAAGACCAGCAGAAGGUACAUGAGGAUCACCCAUGUUGAGUUGUUGC | 20 | 24.3 |  | 
50 | UUGUUAUAUGUAGGAUAUGCAUAUUAUUAUUAUGCAGAAGGACAUGAGGAUCACCCAUGUAUAUUGUUGUUAUAUAUUAUAUAU | 24 | 28.4 |  | 
51 | AACAAGUCAGGAUAUGUUAAAGGUUACGAAAGGGAUAAAGGGCAGAAGGGACAUGAGGAUCACCCAUGUAAUAA | 58 | 50.2 |  | 
52 | AAUUGGAUCCAGAAGGCAUGGACGACCCGUCACAUUAACAUGAGGAUCACCCAUGUAAAAAUACAUGAGGAUAUGGAUCCUAAA |  |  | 41.3 | 7.43
53 | ACAAGAUCAGGAUAUACAUGAGGAUCACCCAUGUAUUUCAAAAAGGGACUUUCUUAAUGUAGAAGGGAUCUUGU | 22.5 | 94.4 |  | 
54 | AAAACAUGAGGAUCACCCAUGUAUAGAGCGGUUAAUAAAGGUGAGGAUAUACUAAAUUUUAUAUAGUAGAAGGCACUGGGUACU |  |  | 26.7 | 30.5
55 | UUGUUAUAUGUAGGAUAUGCGUAUUAUUGUUAUGCAGAAGGACAUGAGGAUCACCCAUGUAUAUUAUUGUUAUAUAUUAUAUAU | 25.7 | 66.5 |  | 

— the EternaBench riboswitch data
